In ChEMBL document CHEMBL5096236, “Development of Fluorinated Peptoid-Based Histone Deacetylase (HDAC) Inhibitors for Therapy-Resistant Acute Leukemia” (J Med Chem, 2022):
The source made the active and inactive calls. No cut-off for these calls is given here.

What was measured:
Histone deacetylase 1 = Histone deacetylase 1 (Homo sapiens, UniProt Q13547); assay: Inhibition of recombinant human C-terminal FLAG/His-tagged HDAC1 (1 to 482 residues) expressed in Sf9 insect cells using Z-Lys(Ac)-AMC as fluorogenic substrate incubated for 90 mins by microplate reader analysis
Histone deacetylase 1, sequence (Q13547 whole entry, the tested form may be a part): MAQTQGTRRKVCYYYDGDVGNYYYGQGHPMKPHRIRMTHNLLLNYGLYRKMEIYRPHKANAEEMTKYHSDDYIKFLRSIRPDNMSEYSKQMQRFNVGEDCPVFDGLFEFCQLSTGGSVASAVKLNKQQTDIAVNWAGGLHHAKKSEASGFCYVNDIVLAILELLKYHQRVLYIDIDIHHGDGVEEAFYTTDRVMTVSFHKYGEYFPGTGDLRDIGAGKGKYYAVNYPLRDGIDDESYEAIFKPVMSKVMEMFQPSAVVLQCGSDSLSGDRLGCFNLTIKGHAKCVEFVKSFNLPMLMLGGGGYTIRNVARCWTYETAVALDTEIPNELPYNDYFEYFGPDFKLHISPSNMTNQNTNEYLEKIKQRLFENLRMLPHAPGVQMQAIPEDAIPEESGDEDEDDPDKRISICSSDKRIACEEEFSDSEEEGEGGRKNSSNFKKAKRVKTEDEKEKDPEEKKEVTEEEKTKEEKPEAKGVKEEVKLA

HAL-01 = assay: cells; type: functional, cell-based; details: Homo sapiens, HAL-01, 72 h
[1] = molecular target: T1, Protein deacetylase HDAC6 (Homo sapiens, UniProt Q9UBN7); assay: Inhibition of recombinant human N-terminal GST-tagged HDAC6 (1 to 1215 residues) expressed in Sf9 insect cells using Z-Lys(Ac)-AMC as fluorogenic substrate incubated for 90 mins by microplate reader analysis
T1 sequence (Q9UBN7 whole entry): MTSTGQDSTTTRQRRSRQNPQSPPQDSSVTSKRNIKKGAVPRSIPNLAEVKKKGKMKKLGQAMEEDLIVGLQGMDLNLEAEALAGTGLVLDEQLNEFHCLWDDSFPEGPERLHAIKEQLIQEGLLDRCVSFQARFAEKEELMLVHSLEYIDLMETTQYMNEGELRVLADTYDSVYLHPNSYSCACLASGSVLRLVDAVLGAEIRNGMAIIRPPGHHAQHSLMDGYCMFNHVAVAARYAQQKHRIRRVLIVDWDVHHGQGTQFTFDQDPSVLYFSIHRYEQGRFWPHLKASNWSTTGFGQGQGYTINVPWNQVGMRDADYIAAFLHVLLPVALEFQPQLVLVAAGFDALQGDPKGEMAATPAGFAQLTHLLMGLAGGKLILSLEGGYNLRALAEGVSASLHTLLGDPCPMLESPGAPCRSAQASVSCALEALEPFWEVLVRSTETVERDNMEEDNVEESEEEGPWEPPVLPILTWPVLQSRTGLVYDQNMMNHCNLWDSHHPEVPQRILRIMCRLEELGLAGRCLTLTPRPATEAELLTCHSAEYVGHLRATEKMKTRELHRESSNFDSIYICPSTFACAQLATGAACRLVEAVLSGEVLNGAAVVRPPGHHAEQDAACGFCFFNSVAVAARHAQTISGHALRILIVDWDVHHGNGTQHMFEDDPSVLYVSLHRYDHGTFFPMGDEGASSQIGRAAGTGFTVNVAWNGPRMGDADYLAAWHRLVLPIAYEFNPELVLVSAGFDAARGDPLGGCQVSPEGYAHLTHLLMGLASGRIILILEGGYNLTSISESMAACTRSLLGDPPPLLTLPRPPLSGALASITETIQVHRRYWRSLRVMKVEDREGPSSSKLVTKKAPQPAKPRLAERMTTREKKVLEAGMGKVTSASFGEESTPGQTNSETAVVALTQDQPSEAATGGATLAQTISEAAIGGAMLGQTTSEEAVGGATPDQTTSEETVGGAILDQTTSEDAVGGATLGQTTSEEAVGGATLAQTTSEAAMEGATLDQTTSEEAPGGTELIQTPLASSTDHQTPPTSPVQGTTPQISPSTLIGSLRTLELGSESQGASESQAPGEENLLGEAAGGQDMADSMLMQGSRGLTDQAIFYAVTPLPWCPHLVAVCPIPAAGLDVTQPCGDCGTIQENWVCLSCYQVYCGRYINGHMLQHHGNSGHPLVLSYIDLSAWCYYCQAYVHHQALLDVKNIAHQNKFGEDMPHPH

Jurkat = assay: cells; type: functional, cell-based; details: Homo sapiens, 72 h
Histone deacetylase 4 = Histone deacetylase 4 (Homo sapiens, UniProt P56524); assay: Inhibition of recombinant human N-terminal GST-tagged/C-terminal His-tagged HDAC4 (627 to 1084 residues) expressed in baculovirus infected Sf9 insect cells using Boc-Lys (trifluoroacetyl)-AMC as substrate incubated for 90 mins by microplate reader analysis
Histone deacetylase 4, sequence (P56524 whole entry, the tested form may be a part): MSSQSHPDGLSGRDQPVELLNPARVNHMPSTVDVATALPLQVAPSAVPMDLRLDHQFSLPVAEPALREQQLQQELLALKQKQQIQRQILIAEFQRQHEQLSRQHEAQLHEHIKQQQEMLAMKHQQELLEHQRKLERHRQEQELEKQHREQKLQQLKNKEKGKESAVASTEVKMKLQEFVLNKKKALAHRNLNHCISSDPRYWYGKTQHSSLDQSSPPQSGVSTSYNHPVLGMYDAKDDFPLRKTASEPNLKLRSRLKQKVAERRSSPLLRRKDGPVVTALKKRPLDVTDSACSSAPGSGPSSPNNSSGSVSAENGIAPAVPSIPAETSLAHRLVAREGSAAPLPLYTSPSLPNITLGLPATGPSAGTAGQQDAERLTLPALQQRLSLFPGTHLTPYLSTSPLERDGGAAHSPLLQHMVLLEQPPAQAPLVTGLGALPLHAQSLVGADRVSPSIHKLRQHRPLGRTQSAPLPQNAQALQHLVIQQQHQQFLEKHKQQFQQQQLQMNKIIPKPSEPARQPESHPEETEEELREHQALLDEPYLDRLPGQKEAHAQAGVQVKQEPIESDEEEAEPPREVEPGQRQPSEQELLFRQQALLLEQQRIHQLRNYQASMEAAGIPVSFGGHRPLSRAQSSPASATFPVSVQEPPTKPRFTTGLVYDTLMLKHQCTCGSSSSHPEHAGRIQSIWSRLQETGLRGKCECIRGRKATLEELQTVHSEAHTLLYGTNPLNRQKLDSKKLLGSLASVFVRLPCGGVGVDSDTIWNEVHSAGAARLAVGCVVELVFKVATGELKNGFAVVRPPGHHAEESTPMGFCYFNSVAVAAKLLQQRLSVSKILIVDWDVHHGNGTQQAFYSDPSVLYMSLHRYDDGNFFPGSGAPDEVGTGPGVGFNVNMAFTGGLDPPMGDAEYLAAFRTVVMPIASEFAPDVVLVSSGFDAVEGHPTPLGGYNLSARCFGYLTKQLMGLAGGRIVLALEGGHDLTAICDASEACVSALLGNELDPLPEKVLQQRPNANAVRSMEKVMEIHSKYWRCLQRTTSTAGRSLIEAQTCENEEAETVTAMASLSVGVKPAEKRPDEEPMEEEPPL
Summary of the method: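 HDAC4 enzyme in Tris-HCl pH 8.0 buffer with NaCl, KCl, MgCl₂ and 0.1 mg/mL BSA, max. 1% DMSO. Trypsin (1.0 mg/mL) added, 30 min. Three-parameter log(inhibitor) fit. Duplicates, ≥2 experiments, mean ± SD. SI = IC50 HDAC4/IC50 HDAC6.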

HL-60 [2] = assay: Induction of apoptosis in human HL-60 cells assessed as increase in total apoptotic cells at 1 to 5 uM incubated for 48 hrs by annexin V and propidium iodide staining based flow cytometry analysis; type: functional, cell-based; details: dose 1-5 µM
Summary of the method: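 HL60 cells (RPMI 1640 GlutaMax, 10-20% FCS, 37°C, 5% CO₂) exposed to compound or control at 1 or 5 μM for 48 h, then stained with annexin V and propidium iodide and analysed by flow cytometry; n=3.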

Histone deacetylase 2 = Histone deacetylase 2 (Homo sapiens, UniProt Q92769); assay: Inhibition of recombinant human C-terminal FLAG-tagged HDAC2 (1 to 488 residues) expressed in Sf9 insect cells using Z-Lys(Ac)-AMC as fluorogenic substrate incubated for 90 mins by microplate reader analysis
Histone deacetylase 2, sequence (Q92769 whole entry, the tested form may be a part): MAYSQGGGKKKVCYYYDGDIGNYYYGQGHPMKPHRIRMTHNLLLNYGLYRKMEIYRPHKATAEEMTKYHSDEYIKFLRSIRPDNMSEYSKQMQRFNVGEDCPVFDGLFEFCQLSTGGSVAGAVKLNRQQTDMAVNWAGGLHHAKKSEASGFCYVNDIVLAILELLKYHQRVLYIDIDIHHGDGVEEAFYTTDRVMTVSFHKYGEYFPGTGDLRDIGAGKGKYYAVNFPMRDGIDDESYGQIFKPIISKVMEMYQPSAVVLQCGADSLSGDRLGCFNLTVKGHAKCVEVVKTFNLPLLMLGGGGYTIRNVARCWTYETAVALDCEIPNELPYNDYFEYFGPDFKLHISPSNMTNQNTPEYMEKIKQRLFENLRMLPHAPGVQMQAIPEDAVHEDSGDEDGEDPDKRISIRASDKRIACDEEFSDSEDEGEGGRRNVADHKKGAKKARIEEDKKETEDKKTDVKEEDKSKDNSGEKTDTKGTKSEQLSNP
Summary of the method: (§1)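 Compound incubated with ZMAL (Z-Lys(Ac)-AMC; 21.43 μM solution) and enzyme at 37 °C for 90 min. Trypsin (0.4 mg/mL) added, 30 min at 37 °C. […] Duplicates, ≥2 independent experiments. SI = IC50 (HDAC2 or 3)/IC50 (HDAC6).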

[3] = molecular target: T2, Histone deacetylase (Homo sapiens) (UniProt Q13547+O15379+Q9UBN7+Q92769+Q9UQL6+Q8WUI4+Q9BY41+Q96DB2+P56524+Q9UKV0+Q969S8); assay: Inhibition of HDAC in human HL-60 cells assessed as increase in alpha tubulin acetylation at 6 to 36 uM incubated for 24 hrs by immunoblot analysis; type: cell-based; details: dose 6-36 µM
[4] = molecular target: Histone deacetylase 3/Nuclear receptor corepressor 2 (HDAC3/NCoR2) (Homo sapiens, UniProt O15379); assay: Inhibition of C-terminal His-tagged recombinant human HDAC3 (1 to 428 residues)/N-terminal GST-tagged recombinant human NCoR2 (395 to 489 residues) co-expressed in Sf9 cells using Z-Lys(Ac)-AMC as fluorogenic substrate incubated for 90 mins by microplate reader analysis; summary of the method: as §1
Histone deacetylase 3/Nuclear receptor corepressor 2 (HDAC3/NCoR2), sequence (O15379 whole entry, the tested form may be a part): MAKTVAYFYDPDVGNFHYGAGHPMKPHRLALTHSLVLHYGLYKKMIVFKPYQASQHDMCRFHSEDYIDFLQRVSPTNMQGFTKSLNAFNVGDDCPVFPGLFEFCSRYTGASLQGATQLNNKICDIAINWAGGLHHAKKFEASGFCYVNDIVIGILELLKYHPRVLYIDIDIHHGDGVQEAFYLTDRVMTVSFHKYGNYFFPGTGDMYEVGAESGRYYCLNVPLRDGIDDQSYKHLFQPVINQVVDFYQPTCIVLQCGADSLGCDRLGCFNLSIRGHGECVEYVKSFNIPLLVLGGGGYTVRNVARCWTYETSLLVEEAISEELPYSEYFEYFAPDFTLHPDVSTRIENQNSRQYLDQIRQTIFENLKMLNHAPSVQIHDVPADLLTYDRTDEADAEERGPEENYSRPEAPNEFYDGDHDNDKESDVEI
Histone deacetylase 3/Nuclear receptor corepressor 2 (HDAC3/NCoR2), sequence (Q9Y618 whole entry, further chain, the tested form may be a part): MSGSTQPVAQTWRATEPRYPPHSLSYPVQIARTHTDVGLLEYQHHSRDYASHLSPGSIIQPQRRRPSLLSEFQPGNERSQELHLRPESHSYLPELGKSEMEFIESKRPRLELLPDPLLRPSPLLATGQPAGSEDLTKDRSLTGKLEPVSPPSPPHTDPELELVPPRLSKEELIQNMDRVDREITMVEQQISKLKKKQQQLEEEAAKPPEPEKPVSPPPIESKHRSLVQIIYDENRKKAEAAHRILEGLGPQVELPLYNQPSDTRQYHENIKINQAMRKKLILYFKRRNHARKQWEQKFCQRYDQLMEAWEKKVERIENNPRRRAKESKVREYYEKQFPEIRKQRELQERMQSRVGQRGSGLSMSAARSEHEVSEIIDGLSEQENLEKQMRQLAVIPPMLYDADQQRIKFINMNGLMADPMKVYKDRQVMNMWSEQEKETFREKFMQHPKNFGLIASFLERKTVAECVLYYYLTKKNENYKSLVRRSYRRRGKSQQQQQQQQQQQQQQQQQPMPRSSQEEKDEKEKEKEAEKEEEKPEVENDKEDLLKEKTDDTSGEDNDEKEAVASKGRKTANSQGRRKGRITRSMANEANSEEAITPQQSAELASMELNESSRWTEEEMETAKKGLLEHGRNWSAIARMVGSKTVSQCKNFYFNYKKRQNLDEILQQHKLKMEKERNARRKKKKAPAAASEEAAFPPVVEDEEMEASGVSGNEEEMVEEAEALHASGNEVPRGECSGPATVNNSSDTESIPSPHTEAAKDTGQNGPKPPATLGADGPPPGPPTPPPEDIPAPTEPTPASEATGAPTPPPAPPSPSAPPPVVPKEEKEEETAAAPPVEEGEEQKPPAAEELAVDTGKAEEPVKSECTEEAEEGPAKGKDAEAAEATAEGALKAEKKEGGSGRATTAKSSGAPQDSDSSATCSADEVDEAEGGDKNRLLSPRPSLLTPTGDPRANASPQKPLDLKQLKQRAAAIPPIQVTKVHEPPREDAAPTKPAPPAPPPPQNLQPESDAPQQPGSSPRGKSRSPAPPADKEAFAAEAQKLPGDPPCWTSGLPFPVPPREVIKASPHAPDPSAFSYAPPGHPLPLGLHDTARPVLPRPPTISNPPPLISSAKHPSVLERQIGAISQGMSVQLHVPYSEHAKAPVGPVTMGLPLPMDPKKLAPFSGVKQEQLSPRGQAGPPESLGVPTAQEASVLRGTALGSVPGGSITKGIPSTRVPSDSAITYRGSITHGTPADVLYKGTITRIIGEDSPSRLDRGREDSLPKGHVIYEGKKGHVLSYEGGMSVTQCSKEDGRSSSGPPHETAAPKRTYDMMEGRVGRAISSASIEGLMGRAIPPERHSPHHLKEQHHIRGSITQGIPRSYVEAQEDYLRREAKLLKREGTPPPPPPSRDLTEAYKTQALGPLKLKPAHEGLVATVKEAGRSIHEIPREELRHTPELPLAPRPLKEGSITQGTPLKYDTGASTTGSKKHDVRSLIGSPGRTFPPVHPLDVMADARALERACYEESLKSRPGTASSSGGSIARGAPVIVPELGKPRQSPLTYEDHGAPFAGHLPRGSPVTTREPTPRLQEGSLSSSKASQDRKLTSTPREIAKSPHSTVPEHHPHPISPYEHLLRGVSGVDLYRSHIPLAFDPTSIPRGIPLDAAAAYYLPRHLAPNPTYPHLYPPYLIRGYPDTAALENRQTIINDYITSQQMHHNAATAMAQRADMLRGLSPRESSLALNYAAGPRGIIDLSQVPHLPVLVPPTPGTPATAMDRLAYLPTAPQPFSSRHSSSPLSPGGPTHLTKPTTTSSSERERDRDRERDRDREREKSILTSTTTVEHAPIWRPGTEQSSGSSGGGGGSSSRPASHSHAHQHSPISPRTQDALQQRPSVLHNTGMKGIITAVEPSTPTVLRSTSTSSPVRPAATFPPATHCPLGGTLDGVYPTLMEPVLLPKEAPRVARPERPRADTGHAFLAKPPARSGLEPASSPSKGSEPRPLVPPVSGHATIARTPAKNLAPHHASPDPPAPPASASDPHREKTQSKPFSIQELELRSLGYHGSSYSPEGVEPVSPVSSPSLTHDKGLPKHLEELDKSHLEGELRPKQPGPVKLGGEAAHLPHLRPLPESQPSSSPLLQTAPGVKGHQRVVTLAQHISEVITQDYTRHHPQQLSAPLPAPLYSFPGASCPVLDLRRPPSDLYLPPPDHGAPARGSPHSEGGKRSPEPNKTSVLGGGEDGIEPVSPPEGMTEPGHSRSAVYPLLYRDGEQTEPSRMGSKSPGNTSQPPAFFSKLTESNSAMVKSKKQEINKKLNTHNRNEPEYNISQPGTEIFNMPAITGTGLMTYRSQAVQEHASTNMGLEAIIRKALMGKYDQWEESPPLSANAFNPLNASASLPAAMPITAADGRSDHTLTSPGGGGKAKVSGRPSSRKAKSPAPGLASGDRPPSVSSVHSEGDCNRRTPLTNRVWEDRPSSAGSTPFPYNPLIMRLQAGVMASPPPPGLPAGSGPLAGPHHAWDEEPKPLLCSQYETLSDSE

HL-60 [5] = assay: cells; type: functional, cell-based; details: Homo sapiens, HL-60, 72 h
MOLM-13 = assay: Synergistic cytotoxicity against human MOLM-13 cells assessed as increase in synergy score at 0.1 to 2 uM incubated for 72 hrs in presence of […] inhibitor, decitabine by CellTiter-Glo luminescent assay; type: functional, cell-based; details: dose 0.1-2 µM
Summary of the method: (§2)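 AML cells treated 72 h in an 8×8 dose matrix: compound 0.1–2 μM and decitabine 0.25–10 μM, logarithmically spaced. Viability by CellTiter-Glo luminescence. Synergy scored with the ZIP model in SynergyFinder.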

[6] = molecular target: T2, Histone deacetylase (Homo sapiens); assay: Inhibition of HDAC in human HL-60 cells assessed as increase in Ac-H3 levels incubated for 24 hrs by immunoblot analysis; type: cell-based; details: dose lower […], dose upper 296.0 nM, DDE = dose-dependent effect
[7] = molecular target: T2, Histone deacetylase (Homo sapiens); assay: Inhibition of HDAC in human HL-60 cells assessed as increase in Ac-H3 levels at 0.15 uM incubated for 24 hrs in presence of DNA methyltransferase inhibitor, decitabine by immunoblot analysis; type: cell-based
Summary of the method: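 HL60 cells treated for 24 h with compound alone or combined with decitabine at indicated concentrations. Acetylated H3 detected by immunoblotting.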

[8] = molecular target: T2, Histone deacetylase (Homo sapiens); assay: Inhibition of HDAC in human HL-60 cells assessed as increase in alpha tubulin acetylation incubated for 24 hrs by immunoblot analysis; type: cell-based; details: dose lower […], dose upper 296.0 nM, DDE = dose-dependent effect
HL-60 [9] = assay: Synergistic cytotoxicity against human HL-60 cells assessed as increase in synergy score at 0.1 to 2 uM incubated for 72 hrs in presence of DNA methyltransferase inhibitor, decitabine by CellTiter-Glo luminescent assay; type: functional, cell-based; details: dose 0.1-2 µM; summary of the method: as §2

| Compound | IC50 (Histone deacetylase 1) [nM] | IC50 (HAL-01) [nM] | IC50 [1] [nM] | further results |
| --- | --- | --- | --- | --- |
| COc1ccccc1C(=O)N(CC(=O)NC1CCCCC1)Cc1ccc(C(=O)NO)cc1F | 1500 | > 25000 | 20 |  |
| COc1ccccc1C(=O)N(CC(=O)NC(C)(C)C)Cc1ccc(C(=O)NO)cc1F | 1750 | > 25000 | 17 |  |
| O=C(CN(Cc1ccc(C(=O)NO)cc1F)C(=O)c1ccccc1F)NC1CCCCC1 |  |  | 18 |  |
| COc1ccccc1C(=O)N(CC(=O)NC(C)(C)C)Cc1ccc(C(=O)NO)cc1 |  |  |  | IC50 (Histone deacetylase 1; sf9): 3110 nM; IC50 ([1]; sf9): 38 nM |
| Cc1ccccc1C(=O)N(CC(=O)NC(C)(C)C)Cc1ccc(C(=O)NO)cc1 |  |  |  | IC50 (Histone deacetylase 1; sf9): 2410 nM; IC50 ([1]; sf9): 51 nM |
| Cc1ccccc1C(=O)N(CC(=O)NC1CCCCC1)Cc1ccc(C(=O)NO)cc1F | 938 |  | 18 |  |
| Cc1cc(C)cc(C(=O)N(CC(=O)NC(C)(C)C)Cc2ccc(C(=O)NO)cc2F)c1 | 573 |  | 24 |  |
| Cc1cc(C)cc(C(=O)N(CC(=O)NC2CCCCC2)Cc2ccc(C(=O)NO)cc2)c1 | 249 |  | 40 |  |
| CC(C)c1ccccc1C(=O)N(CC(=O)NC(C)(C)C)Cc1ccc(C(=O)NO)cc1F | 8010 | > 25000 |  | IC50 (Jurkat): > 25000 nM; IC50 (Histone deacetylase 4): > 10000 nM; Activity (HL-60 [2]): Active; IC50 (Histone deacetylase 2): 4480 nM; inhibition [3]: Active; IC50 [4]: 8350 nM |
| CC(C)(C)NC(=O)CN(Cc1ccc(C(=O)NO)cc1F)C(=O)c1ccccc1C(F)(F)F | 2330 | > 25000 | 27 | IC50 (Jurkat): > 25000 nM |
| O=C(CN(Cc1ccc(C(=O)NO)cc1F)C(=O)c1ccccc1C(F)(F)F)NC1CCCCC1 | 1450 |  |  | IC50 (Jurkat): > 25000 nM |
| CN(C)c1ccc(C(=O)N(CC(=O)NC(C)(C)C)Cc2ccc(C(=O)NO)cc2F)cc1 | 158 |  | 20 |  |
| Cc1ccccc1C(=O)N(CC(=O)NC(C)(C)C)Cc1ccc(C(=O)NO)cc1F | 1750 |  | 27 |  |
| Cc1cc(C)cc(C(=O)N(CC(=O)NCc2ccccc2)Cc2ccc(C(=O)NO)cc2F)c1 | 77 | 2750 | 13 | IC50 (Jurkat): 6230 nM; IC50 (HL-60 [5]): 9150 nM |
| CC(C)(C)NC(=O)CN(Cc1ccc(C(=O)NO)cc1F)C(=O)c1ccccc1Cl | 3470 |  | 21 |  |
| CC(C)(C)NC(=O)CN(Cc1ccc(C(=O)NO)cc1F)C(=O)c1ccccc1F | 1180 |  | 26 |  |
| Cc1cc(C)cc(C(=O)N(CC(=O)NC2CCCCC2)Cc2ccc(C(=O)NO)cc2F)c1 |  |  | 20 |  |
| CN(C)c1ccc(C(=O)N(CC(=O)NC2CCCCC2)Cc2ccc(C(=O)NO)cc2F)cc1 | 66 |  | 16 |  |
| O=C(NO)c1ccc(CC(=O)N(CCO)c2ccccc2)cc1 |  | 13900 |  | IC50 (Jurkat): 16100 nM; IC50 (HL-60 [5]): 11300 nM |
| CN(C)c1ccc(C(=O)N(CC(=O)NCc2ccccc2)Cc2ccc(C(=O)NO)cc2F)cc1 | 13 | 375 |  | IC50 (Jurkat): 285 nM; Activity (HL-60 [2]): Active; Activity (MOLM-13): Active; IC50 (Histone deacetylase 2): 14 nM; IC50 (Histone deacetylase 2; record 2): 14 nM; IC50 (HL-60 [5]): 218 nM; inhibition [6]: Dde; inhibition [7]: Active; IC50 [4]: 21 nM; inhibition [8]: Dde; Activity (HL-60 [9]): Active |
| CN(C)c1ccc(C(=O)N(CC(=O)NCc2ccccc2)Cc2ccc(C(=O)NO)cc2)cc1 | 5 |  | 11 |  |
